# Measured values from ChEMBL document CHEMBL1126114, “A novel orally active inhibitor of IL-1 generation: synthesis and structure-activity relationships of 3-(4-hydroxy-1-naphthalenyl)-2-propenoic acid derivatives” (J Med Chem, 1992).
# Values joined by “and” are separate entries in the source; they are usually repeats but may differ in a detail not shown here. Identical values can stand only once.
# Columns and labels:
# [1] = system: Rattus norvegicus; experiment: The compound was tested for IL-1 generation on CMC-LPS air-pouch model at 12.5 mg/Kg by oral administration; assay type: functional, organism-based
# Procedure, shortened: (§1)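 Rats got 10 mL subcutaneous dorsal air, then 6 mL sterile 2% (w/v) CMC-Na in saline into the pouch 24 h later, then 5 ng LPS in 0.5 mL saline 24 h after that. Compound given orally as a suspension in 0.5% methyl cellulose 2 h before LPS. Exudate collected 4 h after LPS. Extra- plus intracellular IL-1 measured by LAF assay against a human recombinant IL-1α curve. Percent inhibition versus control; five rats per group.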
# [2] = system: Rattus norvegicus; experiment: The compound was tested for IL-1 generation on CMC-LPS air-pouch model at 25 mg/Kg by oral administration; assay type: functional, organism-based; procedure, shortened: as §1
# [3] = system: Rattus norvegicus; experiment: % inhibition against arthritis on adjuvant-untreated paw in rats at 100 mg/Kg by oral administration; assay type: functional
# Procedure, shortened: (§2)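 Adjuvant arthritis in rats; drug given orally once daily from the first day of adjuvant treatment. Swelling of the adjuvant-untreated paw measured by plethysmometer on day 15 after adjuvant; % inhibition versus control. Mean ± SEM of 6–10 animals; significance versus control.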
# [4] = system: Rattus norvegicus; experiment: % inhibition against arthritis on adjuvant-untreated paw in rats at 12.5 mg/Kg by oral administration; assay type: functional; procedure, shortened: as §2
# [5] = system: Rattus norvegicus; experiment: % inhibition against arthritis on adjuvant-untreated paw in rats at 25 mg/Kg by oral administration; assay type: functional; procedure, shortened: as §2
# [6] = system: Rattus norvegicus; experiment: % inhibition against arthritis on adjuvant-untreated paw in rats at 50 mg/Kg by oral administration; assay type: functional; procedure, shortened: as §2
# [7] = system: Rattus norvegicus; experiment: The compound was tested for PGE-2 generation on CMC-LPS air-pouch model at 100 mg/Kg by oral administration; assay type: functional, organism-based
# Procedure, shortened: (§3)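 Rat dorsal air pouch: CMC-Na (2% w/v, 6 mL) injected 24 h after the air, LPS (5 ng) 24 h after that. Oral dosing as a suspension in 0.5% methyl cellulose 2 h before LPS. Exudate sampled 4 h post-LPS; PGE2 in the exudate supernatant measured by radioimmunoassay. Percent inhibition versus control; five animals per group.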
# [8] = system: Rattus norvegicus; experiment: The compound was tested for PGE-2 generation on CMC-LPS air-pouch model at 12.5 mg/Kg by oral administration; assay type: functional, organism-based; procedure, shortened: as §3
# [9] = system: Rattus norvegicus; experiment: The compound was tested for PGE-2 generation on CMC-LPS air-pouch model at 200 mg/Kg by oral administration; assay type: functional, organism-based; procedure, shortened: as §3
# [10] = system: Rattus norvegicus; experiment: The compound was tested for PGE-2 generation on CMC-LPS air-pouch model at 25 mg/Kg by oral administration; assay type: functional, organism-based; procedure, shortened: as §3
# [11] = system: Rattus norvegicus; experiment: The compound was tested for PGE-2 generation on CMC-LPS air-pouch model at 50 mg/Kg by oral administration; assay type: functional, organism-based; procedure, shortened: as §3
# [12] = system: Rattus norvegicus; experiment: In vivo percent inhibition of IL-1 generation in rat CMC-LPS air pouch model at 100 uM concentration (local administration); assay type: functional
# Procedure, shortened: (§4)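 Rat air pouch: 10 mL air s.c. into the dorsum, 2% CMC-Na in saline 24 h later, then LPS 5 ng 24 h after CMC. Compound given locally in 5% EtOH-RPMI with 30% autologous serum, 100 μM final in exudate, at 30 min before and just before LPS. Exudate IL-1 (extra- plus intracellular) read by LAF at 4 h. n=5; % inhibition ± SEM.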
# [13] = system: Rattus norvegicus; experiment: Compound was evaluated in vivo for the percent inhibition of IL-1 generation in rat CMC-LPS air pouch model at 50 mg/Kg concentration (oral administration); assay type: functional
# Procedure, shortened: (§5)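 Rat CMC-LPS air pouch: air s.c., 2% CMC-Na 24 h later, LPS 5 ng 24 h after that. Compound given orally in 0.5% methyl cellulose 2 h before LPS. Exudate collected at 4 h; IL-1 (extra- plus intracellular) read by LAF assay against a recombinant human IL-1α curve.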
# [14] = system: Rattus norvegicus; experiment: Inhibitory activity against Granuloma on CMC-LPS air-pouch model at 100 mg/Kg by oral administration; assay type: functional
# Procedure, shortened: (§6)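 Rat CMC-LPS air pouch (air, 2% CMC-Na, then LPS 5 ng). Oral dosing in 0.5% methyl cellulose 2 h before LPS. Granuloma wet weight determined 5 days after LPS; % inhibition versus control, with an LPS-free group included.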
# [15] = system: Rattus norvegicus; experiment: Inhibitory activity against Granuloma on CMC-LPS air-pouch model at 12.5 mg/Kg by oral administration; assay type: functional; procedure, shortened: as §6
# [16] = system: Rattus norvegicus; experiment: Inhibitory activity against Granuloma on CMC-LPS air-pouch model at 200 mg/Kg by oral administration; assay type: functional; procedure, shortened: as §6
# [17] = system: Rattus norvegicus; experiment: Inhibitory activity against Granuloma on CMC-LPS air-pouch model at 25 mg/Kg by oral administration; assay type: functional; procedure, shortened: as §6
# [18] = system: Rattus norvegicus; experiment: Inhibitory activity against IL-1 on CMC-LPS air-pouch model at 100 mg/Kg by oral administration; assay type: functional; procedure, shortened: as §5
# [19] = system: Rattus norvegicus; experiment: Inhibitory activity against IL-1 on CMC-LPS air-pouch model at 12.5 mg/Kg by oral administration; assay type: functional; procedure, shortened: as §5
# [20] = system: Rattus norvegicus; experiment: Inhibitory activity against IL-1 on CMC-LPS air-pouch model at 200 mg/Kg by oral administration; assay type: functional; procedure, shortened: as §5
# [21] = system: Rattus norvegicus; experiment: Inhibitory activity against IL-1 on CMC-LPS air-pouch model at 25 mg/Kg by oral administration; assay type: functional; procedure, shortened: as §5
# [22] = system: Rattus norvegicus; experiment: Inhibitory activity against IL-1 on CMC-LPS air-pouch model at 50 mg/Kg by oral administration; assay type: functional; procedure, shortened: as §5
# [23] = system: Rattus norvegicus; experiment: Inhibitory activity against PGE-2 on CMC-LPS air-pouch model at 100 mg/Kg by oral administration; assay type: functional
# Procedure, shortened: (§7)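 Rat CMC-LPS air pouch (air, 2% CMC-Na, then LPS 5 ng). Oral dosing in 0.5% methyl cellulose 2 h before LPS. PGE2 in the exudate supernatant collected 4 h after LPS, measured by radioimmunoassay.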
# [24] = system: Rattus norvegicus; experiment: Inhibitory activity against PGE-2 on CMC-LPS air-pouch model at 12.5 mg/Kg by oral administration; assay type: functional; procedure, shortened: as §7
# [25] = system: Rattus norvegicus; experiment: Inhibitory activity against PGE-2 on CMC-LPS air-pouch model at 200 mg/Kg by oral administration; assay type: functional; procedure, shortened: as §7
# [26] = system: Rattus norvegicus; experiment: Inhibitory activity against PGE-2 on CMC-LPS air-pouch model at 25 mg/Kg by oral administration; assay type: functional; procedure, shortened: as §7
# [27] = system: Rattus norvegicus; experiment: Inhibitory activity against PGE-2 on CMC-LPS air-pouch model at 50 mg/Kg by oral administration; assay type: functional; procedure, shortened: as §7
# [28] = system: Rattus norvegicus; experiment: Activity against arthritis on adjuvant-untreated paw in rats at 25 mg/Kg by oral administration; assay type: functional; procedure, shortened: as §2
# [29] = system: Rattus norvegicus; experiment: Activity against arthritis on adjuvant-untreated paw in rats at 50 mg/Kg by oral administration; assay type: functional; procedure, shortened: as §2
# [30] = system: Rattus norvegicus; experiment: Activity against arthritis on adjuvant-untreated paw in rats at 100 mg/Kg by oral administration; assay type: functional; procedure, shortened: as §2
# [31] = system: Rattus norvegicus; experiment: Activity against arthritis on adjuvant-untreated paw in rats at 12.5 mg/Kg by oral administration; assay type: functional; procedure, shortened: as §2
# [32] = system: Rattus norvegicus; experiment: The compound was tested for Granuloma generation on CMC-LPS air-pouch model at 25 mg/Kg by oral administration; assay type: functional; procedure, shortened: as §6
# [33] = system: Rattus norvegicus; experiment: The compound was tested for Granuloma generation on CMC-LPS air-pouch model at 50 mg/Kg by oral administration; assay type: functional; procedure, shortened: as §6
# [34] = system: Rattus norvegicus; experiment: The compound was tested for Granuloma generation on CMC-LPS air-pouch model at 100 mg/Kg by oral administration; assay type: functional; procedure, shortened: as §6
# [35] = system: Rattus norvegicus; experiment: The compound was tested for Granuloma generation on CMC-LPS air-pouch model at 12.5 mg/Kg by oral administration; assay type: functional; procedure, shortened: as §6
# [36] = system: Rattus norvegicus; experiment: The compound was tested for Granuloma generation on CMC-LPS air-pouch model at 200 mg/Kg by oral administration; assay type: functional; procedure, shortened: as §6
# [37] = system: Rattus norvegicus; experiment: Inhibitory activity against Granuloma on CMC-LPS air-pouch model at 50 mg/Kg by oral administration; assay type: functional; procedure, shortened: as §6
# [38] = species: Homo sapiens; experiment: In vitro inhibitory activity against IL-1 generation by using human monocyte; assay type: functional
# Procedure, shortened: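 Healthy-donor peripheral mononuclear cells, adhered 1.5 h in RPMI 1640 with 10% heat-inactivated autologous serum. Adherent monocytes then stimulated with LPS 1 μg/mL for 16–18 h in 1% autologous serum with 0.1% ethanol, ± drug. Extra- plus intracellular IL-1 read by LAF assay against a recombinant human IL-1β curve. IC50 by least squares; mean of ≥2 experiments.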
# [39] = species: Rattus norvegicus; experiment: In vitro inhibitory activity against IL-1 generation by using rat exudated macrophages; assay type: functional
# Procedure, shortened: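 Fisher rat peritoneal exudate cells collected 4 days after i.p. 2.5% glycogen. Cells adhered 1.5 h at 37 °C in 1% normal rat serum. Adherent macrophages stimulated with LPS 1 ng/mL for 4 h ± compound. Intracellular IL-1 read by LAF assay against a recombinant human IL-1α curve. IC50 by least squares; mean of duplicates.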
# [40] = system: Rattus norvegicus; experiment: Compound was evaluated in vivo for the percent inhibition of IL-1 generation in rat CMC-LPS air pouch model at 100 uM concentration; assay type: functional; procedure, shortened: as §4
smiles,measurement,setting,value
CCc1cccc2c(/C=C(/C)C(=O)O)cc(OC)c(O)c12,Concentration,[1],1290 U/mL
same,Concentration,[2],1030 U/mL
same,inhibition in vivo at 100 mg/kg,[3],51.4%
same,inhibition in vivo at 12.5 mg/kg,[4],20.1%
same,inhibition in vivo at 25 mg/kg,[5],34.1%
same,inhibition in vivo at 50 mg/kg,[6],38.8%
same,Concentration,[7],0.8 ng/mL
same,Concentration,[8],5.9 ng/mL
same,Concentration,[9],0.9 ng/mL
same,Concentration,[10],5.2 ng/mL
same,Concentration,[11],2.9 ng/mL
same,Inhibition,[12],94% and 91%
same,inhibition in vivo at 50 mg/kg,[13],65%
same,inhibition in vivo at 100 mg/kg,[14],76%
same,inhibition in vivo at 12.5 mg/kg,[15],< 25%
same,inhibition in vivo at 200 mg/kg,[16],87%
same,inhibition in vivo at 25 mg/kg,[17],37%
same,inhibition in vivo at 100 mg/kg,[18],84%
same,inhibition in vivo at 12.5 mg/kg,[19],< 25%
same,inhibition in vivo at 200 mg/kg,[20],91%
same,inhibition in vivo at 25 mg/kg,[21],40%
same,inhibition in vivo at 50 mg/kg,[22],65%
same,inhibition in vivo at 100 mg/kg,[23],91%
same,inhibition in vivo at 12.5 mg/kg,[24],35%
same,inhibition in vivo at 200 mg/kg,[25],90%
same,inhibition in vivo at 25 mg/kg,[26],43%
same,inhibition in vivo at 50 mg/kg,[27],68%
same,Swelling,[28],36.4%
same,Swelling,[29],33.8%
same,Swelling,[30],26.8%
same,Swelling,[31],44.1%
same,Wet weight,[32],1.61 g
same,Wet weight,[33],1.49 g
same,Wet weight,[34],1.25 g
same,Wet weight,[35],1.93 g
same,Wet weight,[36],1.16 g
same,inhibition in vivo at 50 mg/kg,[37],49%
CCc1cccc2c(/C=C/C(=O)O)cc(Cl)c(O)c12,IC50,[38],5.4 µM
same,IC50,[39],6 µM
same,Inhibition,[40],<25%
